Experimental data from different studies.
Each line is one published result; the experiments were not run side by side.

| Structure (SMILES) | tested on | assay | system | setting | endpoint | result |
| --- | --- | --- | --- | --- | --- | --- |
| CCC(=O)C[C@H](O)C[C@@H](C)C[C@H](NC(=O)[C@@H]1C[C@H](C)CN1C(=O)/C=C/[C@@H](C)CC)C(=O)N[C@H](C(=O)NC(C)(C)C(=O)N[C@@H](CC(C)C)C(=O)N[C@@H](CC(C)C)C(=O)NC(C)(C)C(=O)NC(C)(C)C(=O)NCCC(=O)N[C@@H](C)CN(C)C)[C@H](O)C(C)C | L6 | cell growth or viability, resazurin |  | 68 h | IC50 | 0.259 µM |
| CC(=O)c1ccc2c(c1)N(CCCN(C)C)c1ccccc1S2 | CEM-SS | cell growth or viability, XTT |  | 6 days | CC50 | 18 µM |
| N=C(N)c1ccc(OCCCCCOc2ccc(C(=N)N)cc2)cc1 | L6 | cell growth or viability, resazurin |  | 70 h | IC50 | 7.6 µM |
| O=[N+]([O-])c1ccc(-c2nc3cccc(O)c3[nH]2)o1 | CEM-SS | cell growth or viability, resazurin |  | 72 h | CC50 | 90 µM |
| C=C(C)[C@H](CC=C(C)C)Cc1c(O)cc(O)c2c1O[C@H](c1ccccc1O)CC2=O | COLO 205 | cell growth or viability, MTT |  | 48 h | IC50 | 28.1 µM |
| Nc1nc(-c2cc(F)cc(NC(=O)Nc3cc(F)cc(-c4c[nH]c(N)n4)c3)c2)c[nH]1 |  | metabolic stability | human, liver microsomes | 5 µM, 1 h, pH 7.4 | compound remaining | > 80% |
| CCCC(=O)Nc1cccc(NC(=O)c2ccccc2Br)c1 |  | chemical stability | mouse, plasma | 5 µM, 5 h, pH 7.4 | compound remaining | 2% |
| Nc1nc(-c2ccc(NC(=O)Nc3ccc(-c4c[nH]c(N)n4)c(F)c3)cc2F)c[nH]1 |  | metabolic stability | human, liver microsomes | 5 µM, 1 h, pH 7.4 | compound remaining | > 80% |
| O=C(CCCO)N1N=C(c2c(-c3ccc(Cl)cc3)c3ccccc3[nH]c2=O)CC1c1ccc(Cl)cc1 (stereo not drawn) |  | metabolic stability | human, liver microsomes | 1 µM, 10 min, pH 7.4 | compound remaining | 52% |
| Oc1c(-n2ccnn2)cnn1-c1cc(N2CCOCC2)ncn1 |  |  | female monkey, plasma | intravenous, 1 mg/kg | clearance | 0.7 L/h/kg |
| Nc1ccn([C@@H]2CS[C@H](CO)O2)c(=O)n1 | HepG2.2.15 | cell growth or viability, MTT |  | 6 days | CC50 | > 1000 µM |
| COc1cccc2c1C(=O)c1c(O)c3c(c(O)c1C2=O)C[C@@](O)(C(=O)CO)C[C@@H]3O[C@H]1C[C@H](N)[C@H](O)[C@H](C)O1 | COLO 205 | cell growth or viability, MTT |  | 48 h | IC50 | 0.5 µM |
